# Experimental data from different studies.
# Protocols differ between the studies behind these lines.
# Cell line: PC-3
# Effect on: cell growth or viability
SMILES,assay,setting,IC50 [µM]
COc1cc(Nc2nccc(-c3cnn4nc(OC)ccc34)n2)cc(C(F)(F)F)c1,ATP luminescence,,0.37
COc1ccnc(COc2ccc(NC(=O)Nc3ccc(F)cc3)cc2)c1OC,MTT,72 h,50.1
Cc1ccc(C(=O)O)c(NC(=O)c2ccc(N)cc2)c1,MTT,,> 120
Cc1cc(C)cc(COc2cc3c(cc2OCc2cc(C)cc(C)c2)[C@H]2C[C@](O)(Cc4cn(Cc5ccc(NC(=O)/C=C/CN(C)C)cc5)nn4)C[C@H](C)N2CC3)c1,MTT,,0.345
O=C(/C=C/c1ccc2ncn(Cc3ccccc3F)c(=O)c2c1)NO,SRB,48 h,0.639
COc1ccc(Cn2cc(C[C@@]3(O)C[C@@H]4c5cc(OCc6cc(C)cc(C)c6)c(OCc6cc(C)cc(C)c6)cc5CCN4[C@@H](C)C3)nn2)cc1,MTT,,0.866
CC(C)c1n[nH]c2c(Nc3ccccc3)nc(CNCc3ccccc3)cc12,MTS,48 h,5.8
COc1ccc(/C=C/c2cc(C)no2)cc1OC,MTT,72 h,> 100
COc1ccc(NC(=O)Nc2ccc(OCc3nccc(OCC(F)(F)F)c3C)cc2)cc1,MTT,72 h,89.1
CCOC(=O)c1cc2cc(Nc3ncnc4cc(OCCCN5CCC(C)CC5)c(OC)cc34)ccc2s1,MTT,,> 100
COC1=CC(=O)N(C(=O)[C@@H](CCC(Cl)(Cl)Cl)NC(=O)C(C)(C)C)[C@@H]1CCC(Cl)(Cl)Cl,resazurin,72 h,13
COc1cc2ncnc(Nc3ccc(F)c(Cl)c3)c2cc1NC(=O)N/N=C/c1cccn1CCN1CCCC1,MTT,72 h,1.24
C[C@H]1O[C@@H](n2cc(F)c(=O)[nH]c2=O)[C@H](O)[C@@H]1O,CCK-8,48 h,> 50
COCCCOc1ccnc(COc2ccc(NC(=O)Nc3cc(F)cc(F)c3)cc2)c1C,MTT,72 h,> 100
[Cl-].[Cl-].[Cl-].[Fe+3],resazurin,72 h,4800
N=C(Nc1ccccc1)c1cc2c(-c3ccccc3)n[nH]c2c(Nc2ccccc2)n1,MTS,48 h,1.2
COc1cc2ncnc(Nc3ccc(F)c(Cl)c3)c2cc1NC(=O)N/N=C/CN1CCOCC1,MTT,72 h,3.3
COc1ccc2c(N(C)c3ccc(/C(C)=N/OCCN)cc3)c3c(Cl)coc3nc2c1,trypan blue,72 h,1.59
C=CC(=O)Nc1ccc(Cn2cc(C[C@@]3(O)C[C@@H]4c5cc(OCc6cc(C)cc(C)c6)c(OCc6cc(C)cc(C)c6)cc5CCN4[C@@H](C)C3)nn2)cc1,MTT,,0.161
CCN(CC)C/C=N/NC(=O)Nc1cc2c(Nc3ccc(F)c(Cl)c3)ncnc2cc1O[C@H]1CCOC1,MTT,72 h,0.58
CCCCc1ccc2[nH]c(NC(=O)OC)nc2c1,CCK-8,72 h,0.15
COc1cc2ncnc(Nc3ccc(F)c(Cl)c3)c2cc1NC(=O)N/N=C/CN1CCN(C)CC1,MTT,72 h,5.03
COc1ccc(NC(=O)Nc2ccc(OCc3ncc(C)c(OC)c3C)cc2)cc1,MTT,72 h,> 100
C/C=C/C(=O)Nc1ccc(Cn2cc(C[C@@]3(O)C[C@@H]4c5cc(OCc6cc(C)cc(C)c6)c(OCc6cc(C)cc(C)c6)cc5CCN4[C@@H](C)C3)nn2)cc1,MTT,,0.364
COc1ccc2c(c1OC)C(=O)O[C@@H]2[C@H]1c2c(c(Br)c3c(c2OC)OCO3)CCN1C,MTT,48 h,182
C=CC(=O)Nc1ccc(CCn2cc(C[C@@]3(O)C[C@@H]4c5cc(OCc6cc(C)cc(C)c6)c(OCc6cc(C)cc(C)c6)cc5CCN4[C@@H](C)C3)nn2)cc1,MTT,,0.252
COc1cc2ncnc(Nc3ccc(F)c(Cl)c3)c2cc1NC(=O)N/N=C/c1cccn1CCCN1CCN(C)CC1,MTT,72 h,0.66
Cc1ccc(Cn2cc(C[C@@]3(O)C[C@@H]4c5cc(OCc6cc(C)cc(C)c6)c(OCc6cc(C)cc(C)c6)cc5CCN4[C@@H](C)C3)nn2)cc1,MTT,,0.375
Cc1c(OCC(F)(F)F)ccnc1COc1ccc(NC(=O)Nc2cc(F)cc(F)c2)cc1,MTT,72 h,> 100
Cc1cc(C)cc(COc2cc3c(cc2OCc2cc(C)cc(C)c2)[C@H]2C[C@](O)(Cc4cn(Cc5ccc(S(C)(=O)=O)cc5)nn4)C[C@H](C)N2CC3)c1,MTT,,0.223
COc1cccc2c1C(=O)c1c(O)c3c(c(O)c1C2=O)C[C@@](O)(C(=O)CO)C[C@@H]3O[C@H]1C[C@H](N)[C@H](O)[C@H](C)O1,MTT,72 h,2.35
COc1c(C)cnc(COc2ccc(NC(=O)Nc3cccc(C(F)(F)F)c3)cc2)c1C,MTT,72 h,> 100
c1ccc(CNCc2cc3c(-c4ccccc4)n[nH]c3c(Nc3ccccc3)n2)cc1,MTS,48 h,3.9
COc1c(C)cnc(COc2ccc(NC(=O)Nc3ccc(Cl)cc3)cc2)c1C,MTT,72 h,47.9
O=C(N/N=C/c1cccn1CCCN1CCCCC1)Nc1cc2c(Nc3ccc(F)c(Cl)c3)ncnc2cc1O[C@H]1CCOC1,MTT,72 h,0.15
COCCCOc1ccnc(COc2ccc(NC(=O)Nc3ccc(Cl)c(C(F)(F)F)c3)cc2)c1C,MTT,72 h,> 100
O=C(N/N=C/c1cccn1CCN1CCOCC1)Nc1cc2c(Nc3ccc(F)c(Cl)c3)ncnc2cc1O[C@H]1CCOC1,MTT,72 h,4.27
CCn1cnc2ccc(/C=C/C(=O)NO)cc2c1=O,SRB,48 h,7.04
Cc1cc(C)cc(COc2cc3c(cc2OCc2cc(C)cc(C)c2)[C@H]2C[C@](O)(Cc4cn(CC56CC7CC(CC(C7)C5)C6)nn4)C[C@H](C)N2CC3)c1,MTT,,0.143
COc1cc2ncnc(Nc3ccc(F)c(Cl)c3)c2cc1NC(=O)N/N=C/c1cccn1CCN(C)C,MTT,72 h,1.25
